Test system in the first data set: not listed separately
The experiment in a line: Tumor and skin uptake ratio of the compound. Format: functional.
Details: not given
The gist of the method: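 C3H mice bearing RIF tumors, anesthetized with ketamine xylazine ip; photosensitizer given iv at 5.0 µmol/kg. Uptake measured by in vivo reflectance spectroscopy: light scattered by tissue recorded before and after injection, and drug absorption taken as the postinjection/preinjection spectral ratio. Tumor versus skin uptake compared at 24 h postinjection.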
As for `CCCCCCCCCOC(C)C1=C(C)c2cc3nc(c4c5[nH]c(cc6[nH]c(cc1n2)c(C)c6CC)c(C)c5C(=O)N(CCCCCC)C4=O)[C@@H](CCC(=O)OC)[C@@H]3C` (stereo partly drawn), the Ratio was 3.02.

For `CCCCCCCCCCOC(C)C1=C(C)c2cc3nc(c4c5[nH]c(cc6[nH]c(cc1n2)c(C)c6CC)c(C)c5C(=O)N(CCC)C4=O)[C@@H](CCC(=O)OC)[C@@H]3C` (stereo partly drawn), the Ratio was 2.4.

For the compound `CCCCCCCCCCCCOC(C)C1=C(C)c2cc3nc(c4c5[nH]c(cc6[nH]c(cc1n2)c(C)c6CC)c(C)c5C(=O)N(CCCCCCCCCCCC)C4=O)[C@@H](CCC(=O)OC)[C@@H]3C` (stereo partly drawn), the Ratio came out at 1.87.

Regarding `CCCCCCCCCCCCOC(C)C1=C(C)c2cc3nc(c4c5[nH]c(cc6[nH]c(cc1n2)c(C)c6CC)c(C)c5C(=O)N(C)C4=O)[C@@H](CCC(=O)OC)[C@@H]3C` (stereo partly drawn), the Ratio stood at 3.57.

For `CCCOC(C)C1=C(C)c2cc3nc(c4c5[nH]c(cc6[nH]c(cc1n2)c(C)c6CC)c(C)c5C(=O)N(CCC)C4=O)[C@@H](CCC(=O)OC)[C@@H]3C` (stereo partly drawn), the Ratio came out at 2.19.

As for `CCCCCCCCCCCCOC(C)C1=C(C)c2cc3nc(c4c5[nH]c(cc6[nH]c(cc1n2)c(C)c6CC)c(C)c5C(=O)N(CCCCCC)C4=O)[C@@H](CCC(=O)OC)[C@@H]3C` (stereo partly drawn), the Ratio came to 2.19.

For `CCCCCCCCCCN1C(=O)c2c3nc(cc4nc(cc5[nH]c(cc6[nH]c2c(c6C)C1=O)c(CC)c5C)C(C(C)OCCCCCC)=C4C)[C@@H](C)[C@@H]3CCC(=O)OC` (stereo partly drawn), the Ratio worked out at 2.88.

With `CCCCCCCCCCN1C(=O)c2c3nc(cc4nc(cc5[nH]c(cc6[nH]c2c(c6C)C1=O)c(CC)c5C)C(C(C)OCCC)=C4C)[C@@H](C)[C@@H]3CCC(=O)OC` (stereo partly drawn), the Ratio came out at 1.89.

Take `CCCCCCN1C(=O)c2c3nc(cc4nc(cc5[nH]c(cc6[nH]c2c(c6C)C1=O)c(CC)c5C)C(C(C)OC)=C4C)[C@@H](C)[C@@H]3CCC(=O)OC` (stereo partly drawn): the Ratio turned out to be 2.24.

A further data set has as its system Mus musculus. As to the kind of experiment: Skin uptake in C3H mice bearing RIF tumors, determined by in vivo reflectance spectroscopy following 5.0 umol/kg administration. Format: functional.
Details: not given
The method, boiled down:
(§1)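 Photosensitizer given iv at 5.0 µmol/kg to C3H mice bearing RIF tumors, anesthetized with ketamine xylazine ip. Scattered-light spectrum from tissue was recorded before and after injection. The in vivo drug absorption was taken as the ratio of post- to pre-injection spectra. Tumor and skin were compared at 24 h postinjection.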
Compound `CCCCCCCCCOC(C)C1=C(C)c2cc3nc(c4c5[nH]c(cc6[nH]c(cc1n2)c(C)c6CC)c(C)c5C(=O)N(CCCCCC)C4=O)[C@@H](CCC(=O)OC)[C@@H]3C` (stereo partly drawn) returned a Skin uptake of 3.54 µM.

Regarding `CCCCCCCCCCOC(C)C1=C(C)c2cc3nc(c4c5[nH]c(cc6[nH]c(cc1n2)c(C)c6CC)c(C)c5C(=O)N(CCC)C4=O)[C@@H](CCC(=O)OC)[C@@H]3C` (stereo partly drawn), the Skin uptake amounted to 4.28 µM.

For `CCCCCCCCCCCCOC(C)C1=C(C)c2cc3nc(c4c5[nH]c(cc6[nH]c(cc1n2)c(C)c6CC)c(C)c5C(=O)N(CCCCCCCCCCCC)C4=O)[C@@H](CCC(=O)OC)[C@@H]3C` (stereo partly drawn), the Skin uptake is 2.7 µM.

As for `CCCCCCCCCCCCOC(C)C1=C(C)c2cc3nc(c4c5[nH]c(cc6[nH]c(cc1n2)c(C)c6CC)c(C)c5C(=O)N(C)C4=O)[C@@H](CCC(=O)OC)[C@@H]3C` (stereo partly drawn), the Skin uptake came to 1.74 µM.

For `CCCOC(C)C1=C(C)c2cc3nc(c4c5[nH]c(cc6[nH]c(cc1n2)c(C)c6CC)c(C)c5C(=O)N(CCC)C4=O)[C@@H](CCC(=O)OC)[C@@H]3C` (stereo partly drawn), the Skin uptake amounted to 4.8 µM.

As to `CCCCCCCCCCCCOC(C)C1=C(C)c2cc3nc(c4c5[nH]c(cc6[nH]c(cc1n2)c(C)c6CC)c(C)c5C(=O)N(CCCCCC)C4=O)[C@@H](CCC(=O)OC)[C@@H]3C` (stereo partly drawn), the Skin uptake was 4.3 µM.

`CCCCCCCCCCN1C(=O)c2c3nc(cc4nc(cc5[nH]c(cc6[nH]c2c(c6C)C1=O)c(CC)c5C)C(C(C)OCCCCCC)=C4C)[C@@H](C)[C@@H]3CCC(=O)OC` (stereo partly drawn) returned a Skin uptake of 1.8 µM.

`CCCCCCCCCCN1C(=O)c2c3nc(cc4nc(cc5[nH]c(cc6[nH]c2c(c6C)C1=O)c(CC)c5C)C(C(C)OCCC)=C4C)[C@@H](C)[C@@H]3CCC(=O)OC` (stereo partly drawn) yielded a Skin uptake of 6.09 µM.

In turn, `CCCCCCN1C(=O)c2c3nc(cc4nc(cc5[nH]c(cc6[nH]c2c(c6C)C1=O)c(CC)c5C)C(C(C)OC)=C4C)[C@@H](C)[C@@H]3CCC(=O)OC` (stereo partly drawn) returned a Skin uptake of 4.5 µM.

In a further data set the test system is Mus musculus. The experiment in a line: Tumor uptake in C3H mice bearing RIF tumors, determined by in vivo reflectance spectroscopy following 5.0 umol/kg administration. Format: functional.
Details: not given
The method, boiled down:
as §1
The compound `CCCCCCCCCOC(C)C1=C(C)c2cc3nc(c4c5[nH]c(cc6[nH]c(cc1n2)c(C)c6CC)c(C)c5C(=O)N(CCCCCC)C4=O)[C@@H](CCC(=O)OC)[C@@H]3C` (stereo partly drawn) displayed a Tumor uptake of 10.7 µM.

`CCCCCCCCCCOC(C)C1=C(C)c2cc3nc(c4c5[nH]c(cc6[nH]c(cc1n2)c(C)c6CC)c(C)c5C(=O)N(CCC)C4=O)[C@@H](CCC(=O)OC)[C@@H]3C` (stereo partly drawn) yielded a Tumor uptake of 10.26 µM.

`CCCCCCCCCCCCOC(C)C1=C(C)c2cc3nc(c4c5[nH]c(cc6[nH]c(cc1n2)c(C)c6CC)c(C)c5C(=O)N(CCCCCCCCCCCC)C4=O)[C@@H](CCC(=O)OC)[C@@H]3C` (stereo partly drawn) had a Tumor uptake of 5.04 µM.

As to `CCCCCCCCCCCCOC(C)C1=C(C)c2cc3nc(c4c5[nH]c(cc6[nH]c(cc1n2)c(C)c6CC)c(C)c5C(=O)N(C)C4=O)[C@@H](CCC(=O)OC)[C@@H]3C` (stereo partly drawn), the Tumor uptake came to 6.21 µM.

As to `CCCOC(C)C1=C(C)c2cc3nc(c4c5[nH]c(cc6[nH]c(cc1n2)c(C)c6CC)c(C)c5C(=O)N(CCC)C4=O)[C@@H](CCC(=O)OC)[C@@H]3C` (stereo partly drawn), the Tumor uptake stood at 10.5 µM.

In the case of `CCCCCCCCCCCCOC(C)C1=C(C)c2cc3nc(c4c5[nH]c(cc6[nH]c(cc1n2)c(C)c6CC)c(C)c5C(=O)N(CCCCCC)C4=O)[C@@H](CCC(=O)OC)[C@@H]3C` (stereo partly drawn), the Tumor uptake was 9.4 µM.

`CCCCCCCCCCN1C(=O)c2c3nc(cc4nc(cc5[nH]c(cc6[nH]c2c(c6C)C1=O)c(CC)c5C)C(C(C)OCCCCCC)=C4C)[C@@H](C)[C@@H]3CCC(=O)OC` (stereo partly drawn) yielded a Tumor uptake of 5.18 µM.

Compound `CCCCCCCCCCN1C(=O)c2c3nc(cc4nc(cc5[nH]c(cc6[nH]c2c(c6C)C1=O)c(CC)c5C)C(C(C)OCCC)=C4C)[C@@H](C)[C@@H]3CCC(=O)OC` (stereo partly drawn) registered a Tumor uptake of 11.5 µM.

The compound `CCCCCCN1C(=O)c2c3nc(cc4nc(cc5[nH]c(cc6[nH]c2c(c6C)C1=O)c(CC)c5C)C(C(C)OC)=C4C)[C@@H](C)[C@@H]3CCC(=O)OC` (stereo partly drawn) displayed a Tumor uptake of 10.1 µM.

Test system in another data set: not listed separately
The experiment in a line: Partition coefficient (logP). To be noted: octanol/water. It is filed as physicochemical.
The compound `CCCCCCCCCOC(C)C1=C(C)c2cc3nc(c4c5[nH]c(cc6[nH]c(cc1n2)c(C)c6CC)c(C)c5C(=O)N(CCCCCC)C4=O)[C@@H](CCC(=O)OC)[C@@H]3C` (stereo partly drawn) yielded a logP of 11.85.

`CCCCCCCCCCOC(C)C1=C(C)c2cc3nc(c4c5[nH]c(cc6[nH]c(cc1n2)c(C)c6CC)c(C)c5C(=O)N(CCC)C4=O)[C@@H](CCC(=O)OC)[C@@H]3C` (stereo partly drawn): the lipophilicity (logP) turned out to be 10.68.

`CCCCCCCCCCCCOC(C)C1=C(C)c2cc3nc(c4c5[nH]c(cc6[nH]c(cc1n2)c(C)c6CC)c(C)c5C(=O)N(C)C4=O)[C@@H](CCC(=O)OC)[C@@H]3C` (stereo partly drawn) yielded a logP of 10.73.

`CCCCCCCCCCN1C(=O)c2c3nc(cc4nc(cc5[nH]c(cc6[nH]c2c(c6C)C1=O)c(CC)c5C)C(C(C)OCCC)=C4C)[C@@H](C)[C@@H]3CCC(=O)OC` (stereo partly drawn): the log partition coefficient (logP) was 10.83.

The same data set, now with this note: octanol/water; read-out: logP.
On to `CCCOC(C)C1=C(C)c2cc3nc(c4c5[nH]c(cc6[nH]c(cc1n2)c(C)c6CC)c(C)c5C(=O)N(CCC)C4=O)[C@@H](CCC(=O)OC)[C@@H]3C` (stereo partly drawn), for which the lipophilicity (logP) was found to be 7.26.

For `CCCCCCN1C(=O)c2c3nc(cc4nc(cc5[nH]c(cc6[nH]c2c(c6C)C1=O)c(CC)c5C)C(C(C)OC)=C4C)[C@@H](C)[C@@H]3CCC(=O)OC` (stereo partly drawn), the log partition coefficient (logP) was found to be 7.82.

These data come from ChEMBL document CHEMBL1134470, “Synthesis, photophysical properties, tumor uptake, and preliminary in vivo photosensitizing efficacy of a homologous series of 3-(1'-alkyloxy)ethyl-3-devinylpurpurin-18-N-alkylimides with variable lipophilicity” (J Med Chem, 2001).
